Measurements as given in ChEMBL document CHEMBL1795281, “Prenylated Polyhydroxy-p-terphenyls from Aspergillus taichungensis ZHN-7-07” (J Nat Prod, 2011).

What was measured:
Assay type in all cases: functional, cell-based
HL-60 = assay: Cytotoxicity against human HL60 cells by MTT assay
In short: (§1)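 MTT read-out on HL-60 and P-388 cell lines, with adriamycin as the positive control. IC50 values are means of three independent experiments.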

P388 = assay: Cytotoxicity against mouse P388 cells by MTT assay; in short: as §1
A549 = assay: Cytotoxicity against human A549 cells by SRB assay
In short: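 SRB staining assay on A-549 cells, run alongside an adriamycin positive control. IC50 values are means of three independent experiments.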

Row | Compound | IC50 (HL-60) [µM] | IC50 (P388) [µM] | IC50 (A549) [µM]
1 | COc1c(-c2ccc(O)c(CC=C(C)C)c2)cc(OC)c2c1oc1cc(O)c(O)cc12 [PRENYLCANDIDUSIN A] | 11.8 | 16.5 | 53.2
2 | COc1cc(-c2ccccc2)c(OC)c(O)c1-c1ccc(O)c(O)c1 | 9.89 | 2.7 | 40.7
3 | COc1cc2oc3c(OC)c(-c4ccc(O)c(CC=C(C)C)c4)cc(OC)c3c2cc1OC [PRENYLCANDIDUSIN B] | 76.7 | 1.57 | 8.61
4 | COc1cc2oc3c(OC)c(-c4ccc(O)c(CC=C(C)C)c4)cc(OC)c3c2cc1O [PRENYLCANDIDUSIN C] | 10.1 | 75.7 | 12.3
5 | COc1cc(-c2ccc(O)c(CC=C(C)C)c2)c(OC)c(O)c1-c1ccc(O)c(O)c1 [PRENYLTERPHENYLLIN A] | 1.53 | 10.9 | 8.32
6 | COc1cc(-c2ccc(O)c(O)c2)c(OC)c(O)c1-c1ccc(O)c(O)c1 | 11 | 9.13 | 14.3
7 | COc1cc(-c2ccc(O)c(CC=C(C)C)c2)c(OC)c(O)c1-c1ccc(O)cc1 [PRENYLTERPHENYLLIN B] | 38.6 | 12.6 | > 100
8 | COc1ccc(-c2cc(OC)c3c(oc4cc(O)c(O)cc43)c2OC)cc1 [CANDIDUSIN C] | 16.5 | 96.9 | 83.6
9 | COc1cc(-c2ccc(O)cc2)c(OC)c(O)c1-c1ccc(O)c(CC=C(C)C)c1 [PRENYLTERPHENYLLIN] | 2.75 | 1.99 | 3.62
10 | COc1c(-c2ccc(O)cc2)cc(OC)c2c1oc1cc(O)c(O)cc12 [CANDIDUSIN A] | 77.6 | 46.8 | 19.3
11 | COc1cc(-c2ccc(O)cc2)c(OC)c(O)c1-c1cc(O)c(O)c(CC=C(C)C)c1 [PRENYLTERPHENYLLIN C] | 28.2 | 86.2 | > 100
12 | COc1cc(-c2ccc(O)cc2)c(OC)c(O)c1-c1ccc(O)cc1 [TERPHENYLLIN] | 11 | 17.8 | 12.2
13 | COc1cc(-c2ccc(O)cc2)c(OC)c(O)c1-c1ccc(O)c(O)c1 | 9.86 | 28.1 | 34.7
